Sampled rows, rich in hits. Any-hit rate of the full collection: about 2.7%.
HNF4A DNA FP: change in binding of human HNF4 alpha to DNA. P41235. HNF4a-FITC DNA binding, fluorescence polarization, 1 h. activity change, % at 10 µM. actives 0.3% (n = 360,000). AID 1224865; in the data active means activity change above about 30%, passing the limit was not always enough
NadD inh: blocks S. aureus nicotinate mononucleotide adenylyltransferase. purified NadD enzyme, colorimetric absorbance read-out. actives 0.78% (n = 360,000). AID 602399. inhibition, % at 20 µM; in the data active means inhibition above about 26%
PP1 inh: PP1-alpha (human) inhibition in PP5 counter-screen; P62136; AID 2235; purified PP1alpha, OMFP fluorescence; inhibition, % at 6.7 µM; actives 0.9% (n = 320,000);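 active means inhibition above the mean inhibition of all tested compounds plus 3 SD, computed separately for each screening campaign, cut at about 15% in these data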
Rpn11 block: inhibitors of human proteasome Rpn11; O00487; human 26S proteasome, Ub4-pepOG fluorescence polarization; 20S core pre-blocked with epoxomicin; inhibition, % at 20 µM; actives 0.59% (n = 360,000);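 active means inhibition at 20 µM, scaled to each plate's controls, above about 33%, limit read from the data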
TPT1 inhibitor: C. albicans TPT1 enzyme inhibition; recombinant caTPT1, FP RNA substrate dephosphorylation; inhibition, % at 5 µM; actives 0.81% (n = 300,000); AID 1962;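 active means inhibition above the mean of all tested compounds plus 3 SD, set per screening campaign, cut at about 24% in these data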;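 further: plate controls were DMSO alone for no effect and ferristatin control at 100 nM for full effect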
CSN inh: inhibitors of human CSN-mediated cullin deneddylation; actives 0.38% (n = 360,000); Q92905; AID 651999; Purified CSN, SCF-Nedd8-OG deneddylation, fluorescence polarization; inhibition, % at 12.5 µM;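 active means pattern-corrected inhibition above about 35%, with an unprinted fluorescence ratio check between 0.5 and 1.5, limit read from the data, passing the limit was not always enough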;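 further: 0% = enzyme with substrate and 100% = substrate without enzyme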
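Schedule: reaction 90 min, room temperature / Assay system: HEK293T-derived human Csn5 enzyme / Input: Csn5 at 0.24 nM final / Measure: inhibition of Csn5 cleavage, % / Control set: substrate-only high control, full reaction low control / Technique: fluorescence polarization of the substrate / Buffer or medium: Tris/NaCl/DTT buffer, pH 7.5 / Reagent: SCFSkp2-Nedd8OG substrate at 10 nM final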
NadD inh conf: confirmation of Staphylococcus aureus NadD inhibitors. AID 624309. inhibition, % at 20 µM. actives 13% (n = 2,000). shares compounds with NadD inh. purified S. aureus NadD, colorimetric enzyme assay; in the data active means inhibition mostly above about 42%, no sharp cut-off; inactive means mostly below about 42%
CSN deneddyl val: validation of inhibitors of human CSN-mediated cullin deneddylation; shares compounds with CSN inh; actives 62% (n = 540); Csn5 deneddylation of SCF-Nedd8OG, fluorescence polarization, 90 min; inhibition, % at 16.6 µM; AID 720654; in the data active means inhibition above about 50%;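 further: 0% = DMSO with enzyme and 100% = no enzyme wells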
MMP2 cntr CSN: blocks human MMP-2 in a CSN deneddylation counter-screen; shares compounds with CSN inh; recombinant MMP-2, FRET substrate fluorescence, 60 min; inhibition, % at 16.6 µM; actives 33% (n = 540); AID 720655;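 active means corrected plate-normalized z-score of 5 or more, or -5 or less, or inhibition of 15% or more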;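 further: plate controls were DMSO wells with enzyme for no effect and buffer wells lacking MMP-2 for full effect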
Thrombin counter: counter-screen for CSN deneddylation inhibitors: bovine thrombin inhibition; inhibition, % at 16.6 µM; shares compounds with CSN inh; bovine thrombin cleavage of Ub4-pepOG, fluorescence polarization; actives 49% (n = 540);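 active means inhibition at or above a set limit, with a fluorescence interference ratio between 0.5 and a set maximum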
Target sequence (P00735 whole entry, looked up): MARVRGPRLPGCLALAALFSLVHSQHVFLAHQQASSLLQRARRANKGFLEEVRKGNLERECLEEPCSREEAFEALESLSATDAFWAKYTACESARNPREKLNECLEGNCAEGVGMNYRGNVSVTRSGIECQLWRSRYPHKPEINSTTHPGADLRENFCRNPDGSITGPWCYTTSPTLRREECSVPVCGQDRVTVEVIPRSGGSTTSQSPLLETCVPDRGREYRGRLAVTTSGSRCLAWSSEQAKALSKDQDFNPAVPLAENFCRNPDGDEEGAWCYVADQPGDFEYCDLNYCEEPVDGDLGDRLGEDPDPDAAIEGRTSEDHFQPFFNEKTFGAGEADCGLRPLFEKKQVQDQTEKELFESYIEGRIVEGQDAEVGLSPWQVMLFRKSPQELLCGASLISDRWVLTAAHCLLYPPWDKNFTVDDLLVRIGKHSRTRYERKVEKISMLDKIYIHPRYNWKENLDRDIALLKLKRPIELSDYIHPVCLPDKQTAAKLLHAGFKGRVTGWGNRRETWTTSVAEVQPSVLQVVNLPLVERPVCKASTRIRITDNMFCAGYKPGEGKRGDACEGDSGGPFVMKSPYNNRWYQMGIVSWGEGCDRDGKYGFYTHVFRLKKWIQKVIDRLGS
* hit, by the source's call; nt = no result given; ! = a repeat was not active.

SMILES | HNF4A DNA FP | NadD inh | PP1 inh | Rpn11 block | TPT1 inhibitor | CSN inh | CSN deneddyl val | MMP2 cntr CSN | Thrombin counter | others
COc1ccc(C2=NN(c3ccc(C=O)cc3)C(c3ccccc3)C2)cc1 (centres undefined) | nt | nt | 4.3 | nt | 5.4 | nt | nt | nt | nt
C[C@H](NC(=O)C1CCN(S(=O)(=O)c2ccccc2)CC1)C(=O)NCc1ccco1 | 2.9 | -3.5 | -4.5 | -0.8 | 0.3 | 0.9 | nt | nt | nt
Cc1ccc(CNc2ccc(O)cc2)cc1 | 1.2 | 11.1 | nt | -6.4 | nt | 38.4* | 86.9* | 0.2 | -30.0
CN(C)c1ccc(/C=C/c2cc[n+](C)cc2)cc1 | 67.9* | 6.1 | 0.8 | nt | 11.5 | 51.2* | 54.7* | -33.8* | 58.0*
CN(C)S(=O)(=O)c1cccc(C(=O)Nc2cc3c(cc2C(=O)O)OCCCO3)c1 | -2.6 | -5.4 | -0.2 | -4.7 | -0.6 | -0.2 | nt | nt | nt
COc1cc(CNc2ncnc3c2ncn3[C@H]2CN(Cc3ccco3)C[C@@H](CO)O2)cc(OC)c1OC | 0.0 | 4.3 | nt | -4.2 | nt | 2.0 | nt | nt | nt
CCN(CC)c1ccc(S(=O)(=O)N2CCOCC2)cc1NC(=O)COC(=O)/C=C/c1ccco1 | -1.4 | 16.2 | nt | 6.6 | nt | -2.1 | nt | nt | nt
COc1ccc(S(=O)(=O)N2CCC(C(=O)Oc3cccc(C)c3)CC2)cc1OC | 4.1 | -10.4 | -3.3 | -0.5 | 0.8 | 4.3 | nt | nt | nt
COc1ccccc1OCCSc1nc2ccccc2n1CC(=O)O | 4.6 | -0.7 | nt | 9.1 | nt | -3.5 | nt | nt | nt
COc1cc(NCCCCCCN)c2ncccc2c1OC | 24.6 | 51.2* | nt | 31.7 | nt | 86.5* | nt | -19.9 | -40.6 | NadD inh conf=22.5
CC(C)C[C@@H]1CN(CCCC[C@H]2CNC(=O)C(=O)N2CCC2CCCCC2)C(=O)C(=O)N1CC1CCCCC1 | 3.0 | 22.1 | nt | nt | nt | -2.4 | nt | nt | nt
COc1ccc(NC(=O)C2CCC(=O)N2S(=O)(=O)c2ccc(C)cc2)cc1Cl (centres undefined) | 0.0 | -6.0 | 3.9 | 0.9 | -2.3 | 0.6 | nt | nt | nt
COc1cc(OC)c(NC(=O)Cn2cnc3sc(C)c(S(=O)(=O)N4CCOCC4)c3c2=O)cc1Cl | -1.0 | -1.5 | -2.4 | 1.3 | -6.2 | -0.8 | nt | nt | nt
CNc1ccc(Br)cc(C(=O)/C=C/c2ccc3c(c2)OCO3)c1=O | -9.3 | 40.1* | 0.7 | -6.1 | 18.3 | 43.9* | 70.6* | -1.2 | 20.2* | NadD inh conf=20.4
COc1ccc(NS(=O)(=O)c2cccc(C(=O)NCc3ccco3)c2)cc1 | -3.4 | -0.2 | -4.7 | -0.5 | 0.5 | 4.1 | nt | nt | nt
CCN1CCN(Cc2ccc(NC(=O)c3ccc(C)c(NC(=O)c4c[nH]c5cc(C(F)(F)F)ccc5c4=O)c3)cc2C(F)(F)F)CC1 | 54.5* | 35.7* | 5.2 | 3.1 | -3.0 | 78.4*! | 90.1* | 9.3 | 3.7 | NadD inh conf=-5.1
NC(=O)CC(NC(=O)Cc1ccc(Cl)cc1)c1ccc(NC2CCCCC2)c([N+](=O)[O-])c1 (centres undefined) | 4.0 | -2.4 | 2.5 | 21.5 | 0.7 | 96.9 | nt | nt | nt
CCOc1ccc(C(=O)Nc2cc(-c3nc4ccccc4[nH]3)ccc2Cl)cc1[N+](=O)[O-] | 201.8 | 33.6* | 3.6 | -30.2 | -0.8 | 110.9* | nt | -4.2 | -7.5 | NadD inh conf=13.4
Nc1cccc2cc(S(=O)(=O)O)ccc12 | -26.7 | 0.4 | nt | 2.9 | nt | 36.5* | 67.1* | 10.1 | -11.2
O=C(Nc1nc(-c2ccco2)c(-c2ccco2)s1)c1ccc(F)cc1F | 1.0 | 41.3* | nt | 25.2 | nt | 44.5* | 102.7* | 1.5 | 12.8 | NadD inh conf=13.3
O=C(N/N=C\C=C\c1ccco1)c1cc(-c2ccc3ccccc3c2)n[nH]1 | -7.8 | 54.2* | 12.3 | 4.9 | 5.2 | 43.0* | 96.4* | 11.4 | -8.9 | NadD inh conf=69.4*
CCN(CC(=O)Nc1ccc(NC(C)=O)cc1)C(=O)CN1C(=O)NC(C)(c2ccc3ccccc3c2)C1=O (centres undefined) | 1.2 | 3.6 | nt | 2.8 | nt | 1.9 | nt | nt | nt
O=c1c2c3c(sc2[nH]c(=S)n1Cc1ccco1)CCC3 | -12.0 | 21.4 | 9.0 | 6.8 | 3.0 | 44.5* | 91.9* | 34.0* | -2.3
C[n+]1cccc2c(Br)ccc([O-])c21 | -1.2 | 2.4 | 1.3 | 4.1 | -3.6 | 44.8* | 103.1* | 3.5 | -10.1
O=[N+]([O-])c1ccc(/C=C/C2=NN(c3ccccc3)C(c3ccco3)C2)o1 (centres undefined) | 25.8 | 10.2 | nt | nt | nt | 62.3* | 41.9 | -3.4 | 20.8*
SMILES | HNF4A DNA FP | NadD inh | PP1 inh | Rpn11 block | TPT1 inhibitor | CSN inh | CSN deneddyl val | MMP2 cntr CSN | Thrombin counter | others
N#Cc1c(NC(=O)CSc2ncnc3sccc23)oc(-c2ccco2)c1-c1ccco1 | 3.2 | 58.5* | 6.4 | 33.3 | 23.3 | 51.3* | 63.7* | 9.0 | 6.9 | NadD inh conf=58.2*
C/C(=N\NC(=O)c1ccncc1)c1cccc(NC(=O)c2ccc(Cl)s2)c1 | -1.4 | 0.0 | nt | -10.8 | nt | 3.5 | nt | nt | nt
COc1ccccc1OCC(=O)N(Cc1nnc(-c2ccccc2Cl)o1)C1CC1 | -0.5 | -0.6 | -3.9 | 4.1 | -2.2 | -1.8 | nt | nt | nt
O=C1NC(=Nc2ccc(O)cc2)S/C1=C\C=C\c1ccco1 | -1.4 | 14.3 | 15.6* | 10.8 | 6.2 | 48.5* | 91.6* | 7.0 | -9.6
CCn1c2ccccc2c2cc(NC(=O)COC(=O)c3cc(S(N)(=O)=O)c(Cl)cc3Cl)ccc21 | -0.6 | 40.6* | 1.8 | 11.4 | 1.0 | 1.8 | nt | nt | nt | NadD inh conf=26.4
CC(C)(C)[C@H](N)C(=O)N[C@H]1CCC2C3CC=C4C[C@@H](O)CC[C@]4(C)C3CC[C@@]21C (some centres undefined) | 4.5 | -3.7 | nt | 11.9 | nt | 48.9* | -23.3 | 3.0 | 15.6*
COc1ccc(Nc2ccc(S(=O)(=O)N3CCCCC3)cc2[N+](=O)[O-])cc1Cl | 0.2 | 6.0 | 0.6 | 2.6 | -1.4 | 0.2 | nt | nt | nt
N#CC1(N2CCN(C(=O)c3ccccc3)CC2)CCCCC1 | 1.8 | -7.0 | 1.7 | 4.8 | 3.1 | 1.8 | nt | nt | nt
O=C(c1cccc(Cl)c1)N1CCN(c2ccc3c(c2)C2CC3CCN2C(=O)OCc2ccccc2)CC1 (centres undefined) | 1.6 | 8.1 | nt | -0.4 | nt | 3.6 | nt | nt | nt
CCOc1ccc(/C=C/C2=Cc3c(sc(NC(=O)CSc4n[nH]c(N)n4)c3C#N)C(C)(C)C2)cc1 | 41.6* | 58.0* | 22.4* | nt | 57.4* | 44.0* | 71.8* | 7.0 | 35.3* | NadD inh conf=26.1
CCOC(=O)c1cc(=O)n2[nH]c(-c3ccc(C)cc3)cc2n1 | -0.7 | -6.9 | 4.0 | 5.4 | -0.4 | 2.7 | nt | nt | nt
COc1ccc(OC)c(C2C(C(=O)c3cccs3)=C(O)C(=O)N2CCN2CCOCC2)c1 (centres undefined) | 1.4 | 1.2 | nt | -7.4 | nt | 1.0 | nt | nt | nt
C#CCOCCOCCOCCNc1nc(N2CCN(C(=O)[C@H](Cc3cc4ccccc4[nH]3)n3cc([C@@H](N)C(C)CC)nn3)CC2)nc(N2CCN(C(=O)[C@H](CCCCN)n3cc([C@@H](N)CO)nn3)CC2)n1 (some centres undefined) | nt | nt | 7.9 | nt | 0.8 | nt | nt | nt | nt
C=CCCCCCCCCC(=O)N1CCN(c2cc3c(cc2F)c(=O)c(C(=O)O)cn3CC)CC1 | 1.8 | 2.9 | 9.8 | 11.1 | -4.1 | -0.5 | nt | nt | nt

High-throughput results (PubChem)
